Experimental data from PubChem BioAssay AID743337 (The Scripps Research Institute Molecular Screening Center, 2014).
Calls of active or inactive are those of the source.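 How the source made its calls: active means IC50 of 10 µM or lower; inactive means IC50 above 10 µM.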

These compounds were tested against Disintegrin and metalloproteinase domain-containing protein 17 (Homo sapiens) (UniProt P78536) (assay: concentration-dependent inhibition of human ADAM17 – biochemical, QFRET peptide cleavage, IC50, ADAM17 exosite inhibitor project, late-stage follow-up (AID 743337)). Details: recombinant ADAM17, QFRET peptide cleavage, fluorescence 3 h.
Sequence of Disintegrin and metalloproteinase domain-containing protein 17 (Homo sapiens) (P78536 215-824 limits assumed): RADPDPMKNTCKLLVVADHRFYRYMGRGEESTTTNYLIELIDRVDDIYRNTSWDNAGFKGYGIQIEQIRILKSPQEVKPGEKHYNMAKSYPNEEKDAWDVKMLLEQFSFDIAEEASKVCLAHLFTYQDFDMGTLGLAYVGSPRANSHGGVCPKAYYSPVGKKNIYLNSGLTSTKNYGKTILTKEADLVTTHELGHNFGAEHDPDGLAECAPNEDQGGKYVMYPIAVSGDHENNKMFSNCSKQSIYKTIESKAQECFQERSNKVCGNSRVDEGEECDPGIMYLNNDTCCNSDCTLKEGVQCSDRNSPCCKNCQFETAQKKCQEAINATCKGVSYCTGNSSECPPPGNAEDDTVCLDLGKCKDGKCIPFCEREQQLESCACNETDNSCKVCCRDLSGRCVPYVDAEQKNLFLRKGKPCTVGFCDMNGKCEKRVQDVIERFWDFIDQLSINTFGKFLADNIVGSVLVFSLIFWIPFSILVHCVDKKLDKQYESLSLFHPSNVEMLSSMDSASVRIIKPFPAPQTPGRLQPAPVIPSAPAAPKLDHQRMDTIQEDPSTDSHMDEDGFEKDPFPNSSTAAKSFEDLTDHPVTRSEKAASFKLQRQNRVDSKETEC
Method in brief: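 Material: ADAM17 metalloprotease enzyme, cell-free biochemical assay. Amount: ADAM17 enzyme added as 2X solution at 20 nM. Timing: 30 min preincubation plus 3 h reaction, 25 °C. Measure: IC50 from four-parameter sigmoidal dose-response fit. Measured by: fluorescence, ex 359 nm, em 460 nm. Buffer or medium: 50 mM HEPES buffer pH 7.5 with 0.01% Brij.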

IC50, inactive:
COc1ccc(-c2ccc(-c3noc(-c4cccc(OC)c4)n3)c(OC)n2)cc1 > 69.5 µM, C=C(C)COc1ccc(-c2n[nH]c(C)c2Oc2ccccc2OC)c(O)c1 > 69.5 µM, COc1cccc(C(=O)NNC(=O)C(=O)Nc2ccc(C)c(Cl)c2)c1 > 69.5 µM, Cc1ccc(CC2(c3ccccc3)NC(=O)NC2=O)cc1 (centres undefined), O=C(Nc1ccc(OCC(F)(F)C(F)F)c(C(F)(F)F)c1)c1ccc(Cl)cc1 > 69.5 µM, Oc1cc2c(cc1C(c1ccc(Cl)c(Cl)c1)N1CCCC1)OCO2 (centres undefined), Cc1ccc(S(=O)(=O)Nc2ccc(Cl)cc2)cc1NC(=O)c1cc2c(s1)CCCC2 > 69.5 µM, CS(=O)(=O)N(CC(=O)Nc1ccccc1Sc1ccccc1)c1cccc(Br)c1 > 69.5 µM, CCCOC(=O)c1ccc(Oc2cn[nH]c2-c2ccc(OCC)cc2O)cc1 > 69.5 µM, O=C(Nc1ccc(OCC(F)(F)C(F)(F)F)c(C(F)(F)F)c1)c1ccc(Br)cc1 > 69.5 µM, C=C(C)COc1ccc(-c2[nH]ncc2Oc2ccc(OC)cc2)c(O)c1 > 69.5 µM, O=C(Nc1ccc(OCC(F)(F)C(F)(F)F)c(C(F)(F)F)c1)c1ccc(F)cc1 > 69.5 µM, C=C(C)COc1ccc(-c2[nH]ncc2Oc2cccc(OC)c2)c(O)c1 > 69.5 µM, Cc1ccc(OCC(O)Cn2c3ccccc3c3ccccc32)cc1 (centres undefined) > 69.5 µM, O=S(=O)(NCC(Nc1ccc(Cl)cc1)c1ccccc1)c1ccc(Cl)cc1 (centres undefined) > 69.5 µM, O=C(O)CCC(=O)c1c[nH]c2ccccc12, O=C(CN(Cc1cccs1)S(=O)(=O)c1ccc(S(=O)(=O)NC2CCCCC2)cc1)Nc1ccccc1 > 69.5 µM, COc1ccccc1NS(=O)(=O)c1cccc(NC(=O)Nc2ccc(Cl)cc2)c1 > 69.5 µM, Cc1csc(-c2cnn(-c3ccccc3)c2NC(=O)c2ccc(C(F)(F)F)cc2)n1 > 69.5 µM, O=S(=O)(NCC(Nc1ccc(Cl)cc1)c1ccccc1)c1ccccc1 (centres undefined) > 69.5 µM, CCCCN(Cc1ccccc1)S(=O)(=O)c1cc(Br)cc2c1N(C(C)=O)C(C)C2 (centres undefined) > 69.5 µM, COc1ccc2nc(SCC(=O)Nc3ccc(S(=O)(=O)N4CCCC4)cc3)c(C#N)cc2c1 > 69.5 µM

IC50, active:
O=C1NC(=O)C(Cc2ccc(Cl)cc2)(c2ccccc2)N1 (centres undefined) 3.76 µM, CCOc1ccc(NC(=O)CC2SC(=O)N(c3ccccc3)C2=O)cc1 (centres undefined) 7.83 µM
